# From ChEMBL document CHEMBL1165950, “Design and synthesis of new potent anticancer pyrazoles with high FLT3 kinase inhibitory selectivity” (Bioorg Med Chem, 2010)
# What was measured:
# [1] = biological target: Receptor-type tyrosine-protein kinase FLT3 (Homo sapiens) (UniProt P36888); experiment: Inhibition of FLT3 at 10 uM by HotSpot assay
# [2] = biological target: Receptor-type tyrosine-protein kinase FLT3 (Homo sapiens, UniProt P36888); experiment: Inhibition of FLT3 by HotSpot assay
# 786-0 = experiment: Cytotoxicity against human 786-0 cells assessed as cell growth at 10 uM after 48 hrs by sulforhodamine B assay; format: functional; settings: 786-0, 48 h, read-out: Activity
# HOP-92 = experiment: Cytotoxicity against human HOP92 cells assessed as cell growth at 10 uM; format: functional; settings: read-out: Activity
# In short: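 Single-dose NCI-60 screen at 10 µM. Cells were grown in RPMI 1640 with 5% FBS and 2 mM L-glutamine, then treated for 48 h at 37 °C. Protein was measured by SRB staining with absorbance at 515 nm. Percentage growth was recorded, and inhibition percentage was calculated as 100 minus growth percentage.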
# SF-295 = experiment: Cytotoxicity against human SF295 cells assessed as cell growth at 10 uM after 48 hrs by sulforhodamine B assay; format: functional; settings: SF-295, 48 h, read-out: Activity
# HCC 2998 = experiment: Cytotoxicity against human HCC2998 cells assessed as cell growth at 100 nM after 48 hrs by sulforhodamine B assay; format: functional; settings: HCC 2998, 48 h, read-out: Activity
# SK-MEL-28 [3] = experiment: Cytotoxicity against human SK-MEL-28 cells assessed as cell growth at 100 nM after 48 hrs by sulforhodamine B assay; format: functional; settings: SK-MEL-28, 48 h, read-out: Activity
# MCF7 [4] = experiment: Cytotoxicity against human MCF7 cells assessed as cell growth at 100 nM after 48 hrs by sulforhodamine B assay; format: functional; settings: MCF7, 48 h, read-out: Activity
# SK-MEL-28 [5] = experiment: Cytotoxicity against human SK-MEL-28 cells assessed as cell growth at 1 uM after 48 hrs by sulforhodamine B assay; format: functional; settings: SK-MEL-28, 48 h, read-out: Activity
# SK-MEL-28 [6] = experiment: Cytotoxicity against human SK-MEL-28 cells assessed as cell growth at 10 uM after 48 hrs by sulforhodamine B assay; format: functional; settings: SK-MEL-28, 48 h, read-out: Activity
# MCF7 [7] = experiment: Cytotoxicity against human MCF7 cells assessed as cell growth at 1 uM after 48 hrs by sulforhodamine B assay; format: functional; settings: MCF7, 48 h, read-out: Activity
# NCI-H226 [8] = experiment: Cytotoxicity against human NCI-H226 cells assessed as cell growth at 1 uM after 48 hrs by sulforhodamine B assay; format: functional; settings: NCI-H226, 48 h, read-out: Activity
# NCI-H226 [9] = experiment: Cytotoxicity against human NCI-H226 cells assessed as cell growth at 0.01 uM after 48 hrs by sulforhodamine B assay; format: functional; settings: NCI-H226, 48 h, read-out: Activity
# SR [10] = experiment: Cytotoxicity against human SR cells assessed as cell growth at 0.01 uM after 48 hrs by sulforhodamine B assay; format: functional; settings: read-out: Activity
# MCF7 [11] = experiment: Growth inhibition of human MCF7 cells after 48 hrs by sulforhodamine B assay; format: functional; settings: MCF7, 48 h
# In short: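 NCI 60-cell screen, five-dose mode. Cells grown in RPMI 1640 with 5% FBS and 2 mM L-glutamine and plated at 5000-40,000 cells/well according to doubling time. After 24 h preincubation, a Tz plate was TCA-fixed. Five concentrations (10-fold or 1/2 log dilutions) were applied for 48 h at 37 °C. SRB staining read at 515 nm. IC50 taken from [(Ti-Tz)/(C-Tz)]×100 = 50.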
# KM12 = experiment: Cytotoxicity against human KM12 cells assessed as cell growth at 10 uM; format: functional; settings: read-out: Activity
# In short: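 NCI-60 screen: cells grown in RPMI 1640 with 5% FBS and 2 mM L-glutamine, plated at 5000–40,000 cells/well according to doubling time, and preincubated 24 h at 37 °C, 5% CO2. The single 10 µM dose (DMSO stock) was added, then incubated 48 h. Cells were TCA-fixed and stained with 0.4% SRB, read at 515 nm, and growth % calculated against time-zero and control plates.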
# SR [12] = experiment: Cytotoxicity against human SR cells assessed as cell growth at 1 uM after 48 hrs by sulforhodamine B assay; format: functional; settings: read-out: Activity
# HCT-116 = experiment: Cytotoxicity against human HCT116 cells assessed as cell growth at 100 nM after 48 hrs by sulforhodamine B assay; format: functional; settings: HCT-116, 48 h, read-out: Activity
# Receptor-type tyrosine-protein kinase FLT3 (Homo sapiens), sequence (P36888 whole entry): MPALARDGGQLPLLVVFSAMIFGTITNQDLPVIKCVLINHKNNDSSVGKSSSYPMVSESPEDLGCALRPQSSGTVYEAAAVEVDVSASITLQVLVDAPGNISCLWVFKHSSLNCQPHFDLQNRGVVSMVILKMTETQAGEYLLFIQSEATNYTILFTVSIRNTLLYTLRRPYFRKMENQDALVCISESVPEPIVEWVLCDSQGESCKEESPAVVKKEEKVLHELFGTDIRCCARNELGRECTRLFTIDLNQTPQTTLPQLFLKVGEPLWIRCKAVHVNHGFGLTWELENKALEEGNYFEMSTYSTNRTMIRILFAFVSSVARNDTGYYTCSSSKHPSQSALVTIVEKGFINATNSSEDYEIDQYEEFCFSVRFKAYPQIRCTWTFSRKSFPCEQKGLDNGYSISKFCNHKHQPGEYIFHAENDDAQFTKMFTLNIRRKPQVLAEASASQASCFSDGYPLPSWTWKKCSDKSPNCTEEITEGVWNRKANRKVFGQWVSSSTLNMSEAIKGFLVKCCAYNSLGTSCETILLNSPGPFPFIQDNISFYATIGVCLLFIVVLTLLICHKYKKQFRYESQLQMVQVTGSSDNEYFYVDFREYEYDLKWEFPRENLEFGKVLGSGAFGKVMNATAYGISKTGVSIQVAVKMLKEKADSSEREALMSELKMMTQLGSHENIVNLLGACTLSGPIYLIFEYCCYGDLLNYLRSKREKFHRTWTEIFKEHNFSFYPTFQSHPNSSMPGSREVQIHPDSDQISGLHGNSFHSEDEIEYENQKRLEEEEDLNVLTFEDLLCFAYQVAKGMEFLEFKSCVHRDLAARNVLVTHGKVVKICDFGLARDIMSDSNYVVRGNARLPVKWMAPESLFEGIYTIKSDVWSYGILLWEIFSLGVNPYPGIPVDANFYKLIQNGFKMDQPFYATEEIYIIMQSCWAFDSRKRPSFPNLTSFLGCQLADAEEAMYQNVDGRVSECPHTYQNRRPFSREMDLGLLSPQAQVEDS
# Receptor-type tyrosine-protein kinase FLT3, sequence (P36888 whole entry): as above
SMILES,inhibition [1],IC50 [2],growth at 10 µM (786-0),growth at 10 µM (HOP-92),growth at 10 µM (SF-295),growth at 0.1 µM (HCC 2998),growth at 0.1 µM (SK-MEL-28 [3]),growth at 0.1 µM (MCF7 [4]),growth at 1 µM (SK-MEL-28 [5]),growth at 10 µM (SK-MEL-28 [6]),growth at 1 µM (MCF7 [7]),growth at 1 µM (NCI-H226 [8]),growth at 0.01 µM (NCI-H226 [9]),growth at 0.01 µM (SR [10]),GI50 (MCF7 [11]),LC50 (MCF7 [11]),TGI (MCF7 [11]),growth at 10 µM (KM12),growth at 1 µM (SR [12]),growth at 0.1 µM (HCT-116)
COc1cc(C)cc(-c2c(-c3ccnc(-c4ccc(N(C)C)cc4)c3)cnn2CC#N)c1,82.3%,1.74 µM,6%,29.1%,-30%,–,–,–,–,–,–,–,–,–,–,–,–,–,–,–
COc1cc(C)cc(-c2nn(CC#N)cc2-c2ccc(-c3cccc(C(C)=O)c3)nc2)c1,–,–,–,48.4%,–,81%,74%,69%,31%,-1%,7%,29%,88%,103%,2.05 µM,> 100 µM,15.9 µM,34.1%,22%,78%
COc1cc(C)cc(-c2c(-c3ccnc(-c4ccc(C(C)=O)cc4)c3)cnn2CC#N)c1,–,–,20%,23.5%,35%,104%,95%,86%,44%,46%,16%,34%,93%,95%,3.25 µM,> 100 µM,> 100 µM,80.2%,18%,73%
Cc1cc(O)cc(-c2nn(CC#N)cc2-c2ccnc(-c3ccc(N(C)C)cc3)c2)c1,–,–,-49%,32.4%,-54%,87%,96%,50%,32%,-31%,10%,19%,94%,93%,0.975 µM,69.9 µM,13.9 µM,27.3%,17%,87%
COc1cc(C)cc(-c2nn(CC#N)cc2-c2ccnc(-c3ccc(N(C)C)cc3)c2)c1,–,–,-36%,–,-32%,20%,44%,24%,45%,13%,7%,3%,105%,97%,0.0664 µM,> 100 µM,22.7 µM,7.15%,18%,11%
Cc1cc(O)cc(-c2nn(CC#N)cc2-c2ccnc(-c3ccc(Oc4ccccc4)cc3)c2)c1,–,–,-93%,–,-61%,107%,95%,95%,30%,-100%,-34%,6%,89%,95%,2.23 µM,21.9 µM,5.48 µM,39.9%,16%,86%
